PolyA inh = polyadenylation inhibitors in yeast reporter cells, primary screen, luminescence, S. cerevisiae; S. cerevisiae SKY197-pL101 polyadenylation reporter, beta-gal luminescence; efflux-impaired pdr1/pdr3 knockout yeast; score 100 = 6 SD above DMSO; activity score, % at 12 µM; 300,000 compounds, 0.02% hits; AID 1875, 2009;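 active = lowest replicate activity score at least 50, where 100 means six control SD above control mean; inconclusive = lowest score under 50 but half or more replicates reach 50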;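 note: yeast exposed to compound for 9 h at 30 °C; higher score means more reporter readthrough which indicates perturbed polyadenylation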
Beta apoptosis = inhibitors of cytokine-induced beta cell apoptosis, primary screen, luminescence; 300,000 compounds, 0.8% hits; AID 435005, 2010; protection from apoptosis, % (test concentration not listed); INS-1E cytokine-induced death, ATP luminescence, 48 h; percent of positive-control rescue, neutral wells zero;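 active = Every replicate reaches about 75%, or at least half do and their mean reaches it too, limit read from the data; inconclusive = At least half of replicates reach the limit but their mean does not; inactive = Under half of replicates reach the limit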;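 note: higher means more ATP so stronger rescue from cytokine killing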
T cruzi inh = inhibitors of intracellular T. cruzi growth, primary screen, luminescence, NIH3T3 host cells. inhibition, % (no concentration beside the values). 300,000 compounds, 1.4% hits. T. cruzi beta-gal in NIH3T3, 90 h;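 active = mean inhibition across valid replicates above about 55%, limit read from the data; inconclusive = mean below that limit but half or more replicates reach it; inactive = mean below it, under half of replicates reach it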;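 note: signal also drops with host cell toxicity which is not excluded here; higher percent means less beta-gal luminescence so fewer parasites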
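Test system: β-gal T. cruzi (Tulahuen C4) inside NIH/3T3 cells / Quantity: 5,000 cells/well / Measured by: luminescence from GalScreen with 0.05% NP40, read after 60 min / Medium: DMEM plus 2% FBS / Measure: parasite load inhibition, % / Reagent: Tulahuen C4 trypomastigotes, 5000/well / Schedule: co-culture of at least 90 h after 3 h attachment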
CSC inhib = cancer stem cell viability inhibitors, primary screen, luminescence | inhibition, % at 7.5 µM | 300,000 compounds, 1.1% hits | AID 2717, 2010 | cancer stem cell-like cells viability; in the data active = inhibition above about 75%; inconclusive = no clear call, values can overlap the other calls; tested in HMLE shEcad cells
HIF activator = HIF pathway transcriptional activators, primary screen, cell-based, U2OS HRE-luciferase, luminescence | U2OS HRE-luciferase reporter; normalized: DMSO 0%, desferrioxamine 100% | activation, % at 7.5 µM (by protocol) | 300,000 compounds, 0.32% hits | AID 1910, 2009;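 active = mean activation of at least 10% of the iron chelator positive control signal, with at least half of replicates also reaching 10%; inconclusive = mean and replicate majority disagree about reaching 10%; inactive = mean and most replicates under 10%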
Calb FLC = C. albicans growth inhibition with fluconazole, primary screen, CaCi-2 strain, Alamar Blue fluorescence | AID 1979, 2009 | growth inhibition, % (no concentration beside the values) | 300,000 compounds, 0.57% hits | C. albicans CaCi-2 (fluconazole-resistant clinical isolate) + fluconazole, 48 h;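 active = growth inhibition above about 58% in most replicates, limit read from the data, passing the limit was not always enough; inconclusive = exactly half the replicates above a set limit; inactive = most replicates below a set limit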;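 note: all wells also contain fluconazole at 8 µg/ml as a sub-toxic cotreatment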
Of the large screens only hits and unclear results are named; the others gave an inactive call. Sampled rows, rich in hits. Any-hit rate of the full collection: about 3.1%.

COc1cc(/C=N/Nc2ccccc2[N+](=O)[O-])cc(OC)c1O	none
COc1ccc(NC(=O)c2c3c(nc4ccccc24)CCC3)cc1	none
Cc1ccc(C)c(NC(=O)c2ccc(S(=O)(=O)C(F)F)cc2)c1	none
CCCCCc1ccc(-c2cn(CN3C(=O)c4ccccc4C3=O)nn2)cc1	Beta apoptosis 96.4
Cc1c(NC(=O)Nc2ccc(F)cc2F)c(=O)n(-c2ccccc2)n1C	none
CCOC(=O)c1c(-c2ccc(-c3ccccc3)cc2)csc1NC(=O)CCN1CCOCC1	CSC inhib 105.0
COc1ccc(C)cc1Nc1n[n+](-c2ccccc2)c(-c2ccc(OC)c(OC)c2OC)s1	Beta apoptosis 95.7, T cruzi inh 55.0, Calb FLC 91.5
Clc1ccc(CNCCCSc2ncccn2)cc1Cl	T cruzi inh 56
Cc1ccc(S(=O)(=O)Nc2ccc(O)c3ccccc23)c(C)c1	Beta apoptosis 96
Cc1cccc(NC(=O)c2cc(-c3cccnc3)nc3c(C)cccc23)n1	none
CCOC(=O)c1ccc(N=c2sc(C(=O)OC)cc(=O)n2Cc2ccco2)cc1	CSC inhib 92.4
CC(C)=CCCC(C)CN1CCC(n2nccc2NC(=O)c2ccc3c(c2)OCO3)CC1 (stereo not drawn)	PolyA inh inconclusive, T cruzi inh 57
Cc1cccc(NS(=O)(=O)c2cc(C(=O)N3CCc4ccccc4C3)ccc2Cl)c1C	T cruzi inh 60
COc1cc(OC)cc(C(=O)N[C@H](C(=O)NC2CCCc3ccccc32)C(C)C)c1 (stereo partly drawn)	none (no result: PolyA inh, T cruzi inh, HIF activator, Calb FLC)
COc1ccc(CCNC(=O)/C=C/c2ccco2)cc1OC	none
CCCCC(=NCCc1c(C)[nH]c2ccc(OC)cc12)C1=C(O)CC(c2ccccc2)CC1=O (stereo not drawn)	none
COc1ccccc1-n1nnnc1SCC(=O)Nc1ccc(C)c(N)c1	none
Cc1cc(C)cc(NC(=O)/C=C/c2ccc([N+](=O)[O-])s2)c1	none
Cc1cc(C)n(-c2ccc3cccc(NS(C)(=O)=O)c3n2)n1	T cruzi inh 60, CSC inhib 87, HIF activator 52 (no result: Beta apoptosis)
Cc1ccc(CNc2ccc([N+](=O)[O-])cc2C(N)=O)cc1	none (no result: PolyA inh, T cruzi inh, CSC inhib, HIF activator, Calb FLC)
O=C(NCc1ccco1)c1ccccc1NS(=O)(=O)c1ccc(Br)s1	Calb FLC 108
COc1ccc(C)cc1Nc1n[n+](-c2ccccc2)c(-c2c(Cl)cccc2Cl)s1	Beta apoptosis 99.0
COc1cc(NC(=S)NCCC(c2ccccc2)c2ccccc2)cc(OC)c1	T cruzi inh 62 (no result: CSC inhib)
Cc1cccc(/C=C/C(=O)c2cc(Br)ccc(=O)c2O)c1	CSC inhib 102.9, Calb FLC 99.6
CCCOc1ccc(/C=N/Nc2ccc(C(=O)O)cc2)c(OCCC)c1	none (no result: Beta apoptosis, CSC inhib)
O=C(Cc1ccc(Cl)cc1)N1CCN(c2ccccc2)CC1	none (no result: Calb FLC)
Clc1ccc(CSc2nnnn2-c2ccc3c(c2)OCO3)c(Cl)c1	CSC inhib 82.3
COc1ccc(-c2cc(-c3ccccc3)nc(SC(C)C(=O)O)c2C#N)cc1 (stereo not drawn)	none
COc1ccc(Cc2nnc(SC(C)C(=O)Nc3ccc(F)cc3Cl)o2)cc1 (stereo not drawn)	none
CCOc1ccc(CNS(=O)(=O)c2cc(-c3cc(C)no3)ccc2OC)cc1OC	none
COc1cccc(/C=N/Nc2nccnc2Cl)c1O	HIF activator 31, Calb FLC 106 (no result: Beta apoptosis, CSC inhib)
C=CCNC(=S)Nc1sc2c(c1C(=O)OCC)CCN(C(=O)OCC)C2	none
CCOc1ccc(Nc2ccnc3cc(Cl)ccc23)cc1	none
Cc1nn(-c2ccccc2)c(N)c1Sc1cccc([N+](=O)[O-])c1	Calb FLC inconclusive
Cc1cccc(N(Cc2ccccc2)C(=O)c2cc(S(=O)(=O)N3CCOCC3)ccc2Cl)c1	none
CCC(/C=C1\Sc2ccc(OC)cc2N1CC)=C\c1sc2ccc(OC)cc2[n+]1CCCS(=O)(=O)[O-]	Beta apoptosis 102.6
O=C(CCNc1ccc(F)cc1)c1cc2ccccc2o1	T cruzi inh 72.7
COc1ccccc1N(CC(=O)NC1CCCCC1)S(C)(=O)=O	HIF activator 93.6, Calb FLC inconclusive
COc1ccccc1-c1cc2nc(C)c(CCC(=O)NCc3ccc(F)cc3)c(C)n2n1	T cruzi inh 61.3
CCN1CCN(c2ccc(S(=O)(=O)N3CCCCC3)cc2NC(=O)c2cc3ccccc3o2)CC1	T cruzi inh 76.3
COc1ccc(Nc2ncnc3scc(-c4ccc(OC)cc4)c23)cc1	none
COc1ccc(NC(=O)Nc2ccc(F)cc2F)c(C)c1	none
COc1ccc(OC)c(-c2csc(N(CC3CCCO3)C(=O)C3CCCCC3)n2)c1 (stereo not drawn)	CSC inhib 77.9
O=C(c1ccc(Cl)cc1)C1CCCN(Cc2cnn(-c3ccccc3)c2)C1 (stereo not drawn)	T cruzi inh 61
Oc1ccc(Nc2nc(-c3ccc4ccccc4c3)cs2)cc1	Beta apoptosis 84, CSC inhib 134
COc1ccc(CCNC(=O)c2ccc3nc(N4CCCCC4)sc3c2)cc1OC	none
COc1cccc(-c2ncc3ccccc3c2COC(=O)c2ccco2)c1	none (no result: PolyA inh, T cruzi inh, HIF activator, Calb FLC)
O=C(N/N=C/c1cccs1)c1cncc(Br)c1	none
O=S(=O)(Nc1cccc2ncccc12)c1cccs1	Calb FLC 94.8
O=c1oc(C2(O)CCCCC2)cc2ccc(-c3ccc4[nH]ccc4c3)cc12	none (no result: PolyA inh, T cruzi inh, CSC inhib, HIF activator, Calb FLC)
CCC(=O)NC(c1ccco1)c1cc(Cl)c2ccccc2c1O (stereo not drawn)	none (no result: PolyA inh, T cruzi inh, HIF activator, Calb FLC)
COc1ccc(/C=C/C(=O)NCCSCc2ccco2)cc1OC	HIF activator 57
COc1ccccc1N1CCN(C/C=C/c2ccc(N(C)C)cc2)CC1	T cruzi inh 55
CC(C)(CO)NCc1ccccc1OCC(=O)Nc1ccccc1	none
COc1cc(/C=C/C(=O)OCC(=O)NCCc2ccc(F)cc2)ccc1OC(F)F	none (no result: PolyA inh, T cruzi inh, HIF activator, Calb FLC)
Cc1ccc(S(=O)(=O)c2nnn3c2nc(NC2CCN(Cc4ccccc4)CC2)c2ccccc23)cc1C	T cruzi inh 59 (no result: Beta apoptosis)
CCOc1cccc(C(=O)NNC(=O)C2C3C=CC(C3)C2C(=O)O)c1 (stereo not drawn)	none (no result: CSC inhib)
Clc1ccccc1Nc1nnc(-c2ccncc2)s1	Beta apoptosis 75
CSc1nnc2n(-c3ccccc3)c(=O)c3c4c(sc3n12)CCC4	none (no result: PolyA inh, T cruzi inh, HIF activator, Calb FLC)
COc1ccc(-c2nc(CS(=O)CC(=O)NCc3ccc(Cl)cc3)c(C)o2)cc1OC (stereo not drawn)	none
O=C1c2ccccc2NC(c2ccc(-c3ccc(Br)cc3)o2)N1O (stereo not drawn)	CSC inhib 103, Calb FLC 102
Cc1ccccc1CS(=O)(=O)c1ncc(Cl)c(C(=O)Nc2ccc(F)cc2)n1	CSC inhib 98.3

Source: PubChem (Broad Institute)
